# High-throughput results from PubChem.
# UBC13 inh: blocks human UBC13 polyubiquitin chain formation; P61088; AID 485273; hit rate 0.47% among 330,000; TR-FRET; inhibition, % at 20 µM; in the data active = inhibition above about 45%, passing the limit was not always enough; inconclusive = no clear call, values can overlap the other calls
# Target sequence (P61088 whole entry, looked up): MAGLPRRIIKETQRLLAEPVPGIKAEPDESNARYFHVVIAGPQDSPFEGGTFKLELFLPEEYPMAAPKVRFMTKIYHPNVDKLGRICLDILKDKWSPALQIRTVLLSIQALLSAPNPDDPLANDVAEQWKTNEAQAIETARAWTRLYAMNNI
# AI-2 QS mod: Vibrio harveyi AI-2 quorum sensing modulation; activity change, % at 7.5 µM; Vibrio harveyi JMH597 AI-2 luminescence/OD600 ratio, 9 h; hits give low values; strain lacks LuxN and CqsS sensors; 0 = neutral-control median; hit rate 0.4% among 300,000; in the data active = activity change below about -75%, passing the limit was not always enough; inconclusive = no clear call, values can overlap the other calls;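 note: luminescence divided by OD600 gain over 9 h not by final OD600 alone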
# T cruzi inh: blocks replication of Trypanosoma cruzi | T. cruzi beta-gal in NIH3T3, luminescence, 90 h | inhibition, % (test concentration not listed) | hit rate 1.4% among 300,000 | AID 1885;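 active = mean inhibition across valid replicates above about 55%, limit read from the data; inconclusive = mean below that limit but half or more replicates reach it; inactive = mean below it, under half of replicates reach it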;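 note: signal also drops with host cell toxicity which is not excluded here; 0% = plate median of DMSO wells and 100% = zero luminescence signal; higher percent means less beta-gal luminescence so fewer parasites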
#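 System: Mouse NIH/3T3 fibroblasts infected with β-gal-expressing T. cruzi Tulahuen C4 | Quantity: NIH/3T3 cells, 5,000 per well | Reagent: 5000 reporter trypomastigotes per well | Dosing: Compound pinned at 50 nL/well, DMSO | Schedule: 3 h host attachment, then at least 90 h co-culture | Detection: GalScreen luminescence, 60 min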
# PP1 counter: blocks human PP1-alpha phosphatase, a PP5 counter-screen; P62136; purified PP1alpha, OMFP fluorescence; inhibition, % at 6.7 µM; hit rate 0.9% among 320,000;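 active = inhibition above the mean inhibition of all tested compounds plus 3 SD, computed separately for each screening campaign, cut at about 15% in these data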
# p-CIP stab down: p/CIP protein destabilization | decrease of EGFP signal, % at 10 µM | hit rate 0.01% among 290,000 | AID 1984 | Q05BA5 | F442A p/CIP-EGFP cells, EGFP fluorescence, 16 h;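 active = EGFP signal decrease of at least 30% at 10 µM or well 3 SD below plate mean, unless failing retest; inactive = the rest, including hits failing retest or dose response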
# PP1 inh confirm: confirmation of human PP1 phosphatase inhibitors; inhibition, % at 6.7 µM; shares compounds with PP1 counter; purified PP1alpha, OMFP substrate fluorescence; hit rate 52% among 1,900;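 active = mean PP1 inhibition above a set limit taken from the earlier primary screen, cut at about 15% in these data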
# PP5 counter: counter-screen for PP1 inhibitors: human PP5 phosphatase inhibition. shares compounds with PP1 counter. purified PP5c, OMFP fluorescence. inhibition, % at 6.7 µM. hit rate 4% among 1,900. AID 2360;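 active = mean PP5 inhibition over triplicate wells above about 9.5% taken from the earlier PP1 screen, limit read from the data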
# Target sequence (P53041 whole entry, looked up): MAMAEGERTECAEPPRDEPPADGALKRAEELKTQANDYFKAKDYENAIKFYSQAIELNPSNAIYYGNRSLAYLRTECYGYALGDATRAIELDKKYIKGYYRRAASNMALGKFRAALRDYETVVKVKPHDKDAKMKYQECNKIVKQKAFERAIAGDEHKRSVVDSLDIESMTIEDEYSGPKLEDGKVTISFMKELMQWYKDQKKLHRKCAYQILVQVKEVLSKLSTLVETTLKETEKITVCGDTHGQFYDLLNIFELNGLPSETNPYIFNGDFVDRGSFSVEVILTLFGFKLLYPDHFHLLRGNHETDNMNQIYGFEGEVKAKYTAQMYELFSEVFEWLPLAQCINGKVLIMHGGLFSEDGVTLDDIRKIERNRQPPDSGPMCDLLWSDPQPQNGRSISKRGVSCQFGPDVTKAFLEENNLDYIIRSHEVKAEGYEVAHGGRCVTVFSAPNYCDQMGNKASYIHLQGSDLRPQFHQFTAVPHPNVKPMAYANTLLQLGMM
# Active calls of the source: *; ? = inconclusive; . = not tested or not shown. In the library only some 2.8% were active in any assay of this set; here they are far more common.
SMILES,UBC13 inh,AI-2 QS mod,T cruzi inh,PP1 counter,p-CIP stab down,PP1 inh confirm,PP5 counter
CC(C)C(NC(=O)c1ccccc1)C(=O)NC1CCCc2ccccc21 (stereo unspecified),-13.3,.,.,0.1,.,.,.
CC(C)C(=O)NC(c1ccc(Cl)cc1Cl)c1ccc2cccnc2c1O (stereo unspecified),2.8,9.6,40.2,26.9*,3.9,19.7*,-3.1
COc1ccc(C2=NOC(Cn3nc(C(=O)NCc4ccccc4OC)cc3-c3ccccc3)C2)cc1 (stereo unspecified),-9.3,19.9,16.6,12.2,.,.,.
CCc1ccc(NC(=S)N(CCN(C)C)C(C)c2ccncc2)cc1 (stereo unspecified),-8.9,0.0,5.0,-2.0,1.9,.,.
Cc1ccc(NC(=O)CC2S/C(=N/c3nccs3)N(C)C2=O)c(C)c1 (stereo unspecified),0.7,24.6,0.2,4.6,-26.1,.,.
Cc1cc(N2C(=O)C(O)=C(C(=O)c3ccco3)C2c2ccc(Cl)cc2)no1 (stereo unspecified),-3.9,-4.0,6.8,19.7*,-0.8,17.4*,-0.5
O=C(Nc1ccc(N2CCN(C(=O)c3ccccc3)CC2)cc1)c1ccc([N+](=O)[O-])o1,.,30.2,44.6,.,-16.8,.,.
CCCCCCSc1cccc(-c2nc3cc(C)ccn3c2NC2CCCCC2)c1,35.7,18.6,31.0,18.8*,.,3.5,-0.4
Cc1sc(NC(=O)Cn2[nH]c(=O)c3ccccc3c2=O)nc1-c1ccccc1,-13.5,6.5,-15.5,28.6*,-21.6,27.4*,-1.8
O=C(CCN1C(=O)/C(=C\c2cccc(Br)c2)SC1=S)NCCCN1CCOCC1,-8.7,16.4,18.5,1.4,0.0,.,.
COc1cnc(-c2ccccn2)nc1Oc1cccc(C(F)(F)F)c1,-8.3,17.1,-2.4,45.7*,13.1,45.9*,1.3
Cc1ccc(S(=O)(=O)Nc2cccc(CP(=O)(c3ccccc3)c3ccccc3)c2)cc1,-14.9,3.3,-3.4,-0.1,7.8,.,.
O=C(COC(=O)Cc1cccc(C(F)(F)F)c1)Nc1ccc2[nH]c(=O)[nH]c2c1,-1.0,18.5,-10.6,-1.8,.,.,.
CCOc1ccc(S(N)(=O)=O)cc1-c1nc2c(C(C)(C)C)nn(C)c2c(=O)[nH]1,7.3,15.4,41.1,0.7,-15.1,.,.
NC(=O)c1ccsc1NC(=O)COC(=O)c1ccc(Cl)nc1,0.0,38.4,-4.4,1.3,.,.,.
O=C1CC(=O)N(CCNc2ncc(C(F)(F)F)cc2Cl)C(=O)N1,-17.1,34.4,-5.7,28.7*,-21.0,-2.5,-1.1
CCc1ccc(-c2nc(SCC(=O)NC3CC3)n[nH]2)cc1,2.7,.,-2.7,-1.2,.,.,.
COc1ccc(-n2nc3c(c2NC(=O)c2ccc(S(=O)(=O)N4CCOCC4)cc2)CS(=O)C3)cc1 (stereo unspecified),9.0,18.3,2.2,-2.6,-6.9,.,.
Cc1ccc(S(=O)(=O)NN2C(=O)c3ccccc3NC2c2ccccn2)cc1 (stereo unspecified),13.3,23.9,2.6,-0.5,1.7,.,.
CC(=O)Oc1ccc(-c2ccc(C(=O)NCCc3ccc(S(N)(=O)=O)cc3)cc2)cc1,6.5,8.8,-2.0,24.0*,-2.9,18.1*,-2.5
CCOC(=O)c1sc(N2C(=O)C(O)=C(C(=O)c3ccco3)C2c2cccc(Cl)c2)nc1C (stereo unspecified),-10.5,52.0,-7.1,26.7*,-21.1,16.9*,-0.7
CN1CCN(C(c2ccc(Cl)cc2)c2cc(Cl)c3cccnc3c2O)CC1 (stereo unspecified),9.0,-121.9*,44.5,22.0*,-21.4,-2.6,0.8
COc1cc([N+](=O)[O-])cc(/C=N/NC(=O)c2cc(-c3ccccc3)nc3ccccc23)c1O,-39.7,-7.9,10.7,40.0*,-1.2,40.1*,-1.1
O=C(NCC1CCCCC1)c1cccc(-c2ccc(O)cc2)c1,-3.5,14.4,13.0,18.3*,-6.5,-2.0,0.3
CCCC(C)NC(=O)C1c2ccccc2Oc2ccccc21 (stereo unspecified),-5.8,26.9,-4.6,-1.4,-3.0,.,.
SMILES,UBC13 inh,AI-2 QS mod,T cruzi inh,PP1 counter,p-CIP stab down,PP1 inh confirm,PP5 counter
Cc1ncoc1C(=O)Nc1ncc([N+](=O)[O-])s1,-8.2,39.2,-10.3,-5.7,5.7,.,.
Cc1ccc(S(=O)(=O)n2ccc3c(OCCOCCNCc4ccc(F)cc4)cccc32)cc1,38.5,13.6,55.3*,18.4*,-15.7,-0.5,2.3
Cc1noc(C)c1S(=O)(=O)N1CCN(S(=O)(=O)c2ccccc2C#N)CC1,-9.0,19.3,2.3,-1.9,0.6,.,.
Cc1c(Cc2ccccc2)c(=O)oc2cc(OC(C)C(=O)NCC3CCC(C(=O)O)CC3)c(Cl)cc12 (stereo unspecified),-8.5,13.3,-18.2,-0.6,-9.5,.,.
Cc1cc(NC(c2ccc(Cl)cc2)c2ccc3cccnc3c2O)no1 (stereo unspecified),-11.0,-93.1*,37.3,21.6*,-12.3,15.3*,-1.6
COc1cnc(-c2ccccn2)nc1N(C)c1ccccc1,-6.9,-24.1,65.8*,28.2*,-8.8,28.4*,-2.1
O=C(NNC(=O)c1cc2cc3ccccc3nc2s1)c1ccc(F)cc1,-12.1,6.1,10.2,24.2*,-6.4,6.8,-5.6
COCc1cc(=O)n2[nH]c(-c3ccsc3-n3c(C)ccc3C)cc2n1,13.8,2.8,-3.0,3.7,-18.7,.,.
CN(C)c1ccc(N=Cc2ccco2)cc1,-14.8,.,.,18.0*,-15.6,10.5,3.3
CC(=O)C1=C(O)C(=O)N(c2ccc(Br)cc2)C1c1ccc(Cl)cc1 (stereo unspecified),-8.6,42.6,-4.0,27.8*,-13.0,20.6*,-1.3
O=C(NC1CCCC1)c1nc2c(nnn2Cc2cccc(Cl)c2)c(=O)[nH]1,3.6,28.0,4.8,20.6*,0.9,9.1,-2.4
CC1CCCCN1C(=O)c1ccc(CS(=O)(=O)Cc2ccccc2)cc1 (stereo unspecified),0.4,7.9,1.2,-1.5,-7.0,.,.
O=C(O)C1Nc2c(Cl)cc(Cl)cc2C2C=CCC12 (stereo unspecified),.,22.9,0.7,23.7*,-8.5,4.1,-1.6
Cc1cc(OCCn2cnc3ccccc3c2=O)ccc1[N+](=O)[O-],-7.5,4.1,4.2,-1.3,-12.6,.,.
Cc1ccccc1/C=C/c1nc2ccccc2c(=O)[nH]1,1.7,4.9,-9.7,20.1*,2.8,18.0*,-1.6
O=C(Nc1ccc(N2CCCC2)cc1)c1ccc2ccccc2c1,5.3,1.8,16.5,20.7*,-7.1,0.2,-4.9
CCOC(=O)c1c(C)[nH]c(C)c1S(=O)(=O)NCCc1cccs1,0.6,26.3,-1.6,3.3,3.7,.,.
O=C(O)c1ccc2nc(-c3ccco3)c(-c3ccco3)nc2c1,20.6,20.3,10.2,.,-16.1,.,.
Cc1noc(C)c1NC(=O)Nc1ccc2c(c1)C(=O)N([C@H](C)CO)C[C@H](C)[C@@H](CN(C)S(=O)(=O)c1c(C)noc1C)O2,-6.7,.,.,.,.,.,.
CCC(=O)NC(c1cc(Cl)c2cccnc2c1O)C1CC1 (stereo unspecified),-15.5,.,.,-0.2,.,.,.
CCN(CC)S(=O)(=O)c1cccc(N=NC2=C(O)CCCC2=O)c1,-17.7,25.6,10.4,56.8*,-10.9,-0.1,-3.9
